Shown are actives, neighbours in structure and some others; about 3.8% of the full set was active somewhere.
GPR7 antag: antagonists of human GPR7 (neuropeptides B/W receptor 1); P48145; GPR7-expressing cells, fluorescence antagonist assay; inhibition, % at 4.4 µM; 290,000 tested, 1.1% active; in the data active = inhibition above about 16%, passing the limit was not always enough;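 also: cells stimulated with the agonist NPW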
Target sequence (P48145 whole entry, looked up): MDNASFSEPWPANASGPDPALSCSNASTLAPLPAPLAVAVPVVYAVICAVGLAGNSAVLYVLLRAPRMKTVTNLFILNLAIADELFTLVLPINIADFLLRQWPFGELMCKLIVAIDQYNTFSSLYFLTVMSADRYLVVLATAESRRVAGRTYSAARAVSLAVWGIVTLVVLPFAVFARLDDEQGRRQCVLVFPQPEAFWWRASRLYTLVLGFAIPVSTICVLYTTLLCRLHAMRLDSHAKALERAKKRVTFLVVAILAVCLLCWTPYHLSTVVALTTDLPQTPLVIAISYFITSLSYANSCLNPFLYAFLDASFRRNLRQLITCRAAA
CHO parental Ca: signal in parental CHO cells, OX1R antagonist counter-screen; inhibition, % at 5.6 µM; 330,000 tested, 0.63% active; parental CHO-K1, ATP-induced calcium, Fluo-8 fluorescence;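 active = inhibition above that plate's mean sample inhibition plus 3 SD, cut at about 26% in these data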
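test system = CHO parental line | reagent = ATP stimulus | measured by = intracellular calcium via Fluo-8 no-wash fluorescent dye | control set = ATP and no-ATP DMSO wells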
MPTP inh: permeability transition pore inhibition; inhibition, % at 10 µM; AID 602449; isolated mouse mitochondria, Ca2+ swelling absorbance, 30 min; 360,000 tested, 1.4% active;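 active = inhibition of 50% or more, scaled per plate between neutral and stimulator controls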
OX1R antag-1: antagonists of human orexin 1 receptor | AID 434989 | inhibition, % at 5 µM | O43613 | CHO/OX1R cells, Fluo-8 calcium fluorescence, orexin A | 330,000 tested, 0.43% active;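 active = inhibition above its plate's threshold, mean inhibition of all tested compounds on the plate plus 3 SD, cut at about 37% in these data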
OX1R antag-2: blocks the human orexin 1 receptor. O43613. OX1R-expressing cells, FRET antagonist read-out. inhibition, % at 6.6 µM. 330,000 tested, 1.8% active; in the data active = inhibition mostly above about 38%, no sharp cut-off; inactive = mostly below about 40%
GPR7 antag cf: human GPR7 antagonism, confirmation assay; inhibition, % at 4.4 µM; 2,400 tested, 52% active; shares compounds with GPR7 antag; GPR7-expressing cells, calcium fluorescence antagonist mode; in the data active = inhibition above about 24%;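 also: stimulated with the GPR7 agonist NPW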
MCHR1 antag: counter-screen for GPR7 antagonists: antagonists of human MCHR1 | shares compounds with GPR7 antag | MCHR1-expressing cells, fluorescence antagonist assay | inhibition, % at 4.4 µM | 2,400 tested, 62% active; in the data active = inhibition above about 22%
Hits are given with their value; - = inactive; . = no result given.

SMILES	GPR7 antag	CHO parental Ca	MPTP inh	OX1R antag-1	OX1R antag-2	GPR7 antag cf	MCHR1 antag
CCn1c(C)nc2cc(N)ccc21	27.3	-	-	-	-	-	-
CC(C)(C)n1nc2c(c1NC(=O)c1c(F)cccc1F)CS(=O)(=O)C2	43.2	-	-	-	-	28.5	21.8
Cc1ccc(C(O)(C(=O)NN(C(=O)c2ccccc2)c2ccccc2)c2ccc(C)cc2)cc1	35.8	-	-	-	-	39.5	22.9
O=C(CN1C(=O)COc2ccccc21)N1CCOCC1	32.0	-	-	-	-	-	-
COCC1CCCCN1Cc1cn[nH]c1-c1ccc2cc(OC)ccc2c1 (configuration not stated)	-	-	-	-	-	.	.
O=c1[nH][nH]c2c1C(C1CCCCC1)OC(C1CCCCC1)C2 (configuration not stated)	.	.	-	.	.	.	.
O=C(OCC#CCSc1nnc(-c2cccc3ccccc23)o1)c1cnc[nH]1	.	-	-	-	-	.	.
Clc1ccc(Cn2ncc3c(NCc4ccco4)ncnc32)c(Cl)c1	28.0	-	.	-	-	36.9	55.5
C=CCN(CC=C)C(=O)COC(=O)c1ccc(Sc2ncn[nH]2)c([N+](=O)[O-])c1	-	-	-	-	-	.	.
CC(C)Oc1ccc(CN2CCC2(C)C(=O)NCc2cccc3ccccc23)cc1 (configuration not stated)	.	.	-	.	.	.	.
CCNC(=S)N/N=C/c1cn(Cc2ccccc2F)c2ccccc12	-	-	-	-	-	.	.
c1ccc(CNc2ncnc3c2cnn3Cc2ccccc2)cc1	27.7	-	-	-	-	53.5	50.7
CC(C)CCCC(C)NS(=O)(=O)Cc1ccccc1 (configuration not stated)	-	-	-	-	-	.	.
Cc1c(NC(=O)C(C)OC(=O)CCC2CCCC2)c(=O)n(-c2ccccc2)n1C (configuration not stated)	-	-	-	-	-	.	.
C=CCn1c(SCc2ccc(C#N)cc2)nnc1-c1cccc(Cl)c1	-	-	-	-	-	.	.
COC(=O)Cc1c(C)c2ccc(OCC(C)=O)c(C)c2oc1=O	-	-	-	-	-	.	.
CCOC(=O)CSc1nc(-c2ccccc2)nc2ccc(F)cc12	-	-	-	-	-	.	.
COc1ccc2cc(C(=O)N/N=C/c3cc(OC)c(OC)c(OC)c3)[nH]c2c1	-	-	-	-	-	.	.
Oc1ccc2ccccc2c1-c1sc(Nc2ccccc2)n[n+]1-c1ccc(F)cc1	-	-	-	-	-	.	.
CS(=O)(=O)N(Cc1ccc(Cl)cc1)c1ccc(C(=O)N2CCN(c3ccccc3)CC2)cc1	21.3	33.7	-	-	-	38.4	46.3
O=C(OC1CCOC1=O)c1ccc(Cl)c(S(=O)(=O)N2CCOCC2)c1 (configuration not stated)	.	-	-	-	-	.	.
Cc1ccccc1NC1=C(Cl)C(=O)OC1OC(=O)c1ccccc1C (configuration not stated)	52	61	-	-	-	-	59
O=C(NCCc1ccco1)C(=O)NCC1OCCCN1S(=O)(=O)c1ccc(F)cc1 (configuration not stated)	24	-	-	-	-	-	-
O=C(Nc1ccnn1C1CCN(Cc2ccc(CO)o2)CC1)c1ccccc1	29	-	-	-	-	-	-
COc1ccc(N2C(=O)/C(=C3/C=CC=CN3C)SC2=S)cc1	24	-	-	-	-	-	-
SMILES	GPR7 antag	CHO parental Ca	MPTP inh	OX1R antag-1	OX1R antag-2	GPR7 antag cf	MCHR1 antag
Cc1ccc(-n2nc(C)c3c(=O)[nH]c(C(F)(F)F)nc32)cc1	-	-	.	-	-	.	.
CC(Oc1ccc(NC(=O)c2ccco2)cc1)C(=O)N1c2ccccc2CC1C (configuration not stated)	35	-	-	-	-	-	-
O=C(/C=C1\OCc2ccccc21)c1ccccc1	.	.	-	.	.	.	.
Cc1ccc(O)c(NC(=S)NC(=O)Cc2ccc(Cl)cc2)c1	99.0	99.3	-	107.2	-	99.5	106.5
CCC1CCCCN1Cc1nc(Cc2ccccc2Cl)no1 (configuration not stated)	-	-	-	-	-	.	.
COc1ccc(CCNC(=O)c2[nH]c(C)c(C(C)=O)c2C)cc1	-	-	-	-	-	.	.
CCSc1nccc(-c2nn(-c3ccc(C)cc3)ccc2=O)n1	22.9	-	-	-	-	-	25.5
CN(C)c1cccc(CNC(=O)c2ccc3nc([C@@H]4O[C@H](CO)[C@H](O)[C@H](O)[C@H]4O)[nH]c3c2)c1	.	.	-	.	.	.	.
C/C(=N\NC(=O)CCn1nnc2ccccc21)c1ccco1	21	-	-	-	-	-	-
OC1(c2ccccc2)CCN(Cc2ccccc2)C2CCCCC21 (configuration not stated)	34	-	-	-	-	-	-
COc1cccc(NC2c3ccccc3C(=O)N2Cc2ccco2)c1 (configuration not stated)	-	-	-	-	-	.	.
CC1CCN(c2nc(/C=C/c3ccccc3)nc3ccccc23)CC1	-	-	-	-	-	.	.
O=C(NCc1ccccc1Br)c1cccs1	.	.	-	.	.	.	.
CCN(Cc1ccncc1)C(=O)c1ccccc1NS(=O)(=O)c1ccc(F)cc1	-	-	-	-	-	.	.
CNc1ccccc1C(=O)OCC(=O)c1ccccc1	-	-	-	-	-	.	.
COC1CCCN(Cc2cn(C)nc2-c2ccc(Oc3ccccc3)cc2)C1 (configuration not stated)	-	-	-	-	-	.	.
Cc1cccc(NC(=S)NNc2cccc(Cl)c2)c1	-	-	-	-	-	.	.
COc1ccc(NC(=O)COC(=O)c2c3c(nc4ccccc24)CCCC3)cc1Cl	32.4	-	-	-	75.2	34.8	73.3
COc1ccccc1NC(=O)Cn1nnc(C(=O)NCCc2ccccc2)c1N	-	-	-	-	-	.	.
Cc1ccc(C2N(c3ccccc3)C(=S)N3CCCN23)cc1 (configuration not stated)	24.4	-	-	-	-	-	-
CC(C)Cc1ccc(C(C)C(=O)OCC(=O)c2c[nH]c3ccccc23)cc1 (configuration not stated)	34	75	-	39	-	67	78
COc1ccc2c(Cl)c(C(=O)N/N=C3\CCCC(=O)C3)sc2c1	24.3	-	-	-	-	-	27.7
O=c1c2c(nc3cc(-c4ccc(F)cc4)[nH]n13)CCC2	29.5	-	-	-	-	-	-
CCCCCCN1C=CC(=C/C=C(\C#N)C(=O)OCC)C=C1	30	74	-	99	-	47	64
COC(=O)CC1(C(=O)OC)Oc2ccc(Br)cc2C(=O)N1c1cccc(Cl)c1Cl (configuration not stated)	29.9	-	-	-	-	32.0	53.3

High-throughput results deposited in PubChem by several laboratories.
